Results from different studies.
Compare with care: the assays were run in different laboratories.
Observed: cell growth or viability

N[C@@H](CC(=O)N1CCN(C(c2ccc(F)cc2)c2ccc(F)cc2)CC1)C(=O)N1Cc2ccccc2C1 — IC50 (OCI-AML2; ATP luminescence; 48 h): 1.41 µM
Cc1cc(Oc2ccc(NC(=O)c3sc(-c4ccncc4)nc3C)cc2F)c2nncn2n1 — IC50 (L02; MTT): > 50 µM
C#CCSc1nc(Sc2nnnn2-c2ccccc2)c2nnn(Cc3ccc(OC)cc3)c2n1 — IC50 (OCI-AML-3; MTS; 6 days): 4.72 µM
Oc1ccc(Nc2nc(-c3ccc(Cl)cc3)cs2)cc1 — IC50 (WM-115; MTS; 24 h): 38.9 µM
COc1cc(-c2ncn(/C=C\C(=O)OC(C)C)n2)cc(C(F)(F)F)c1 — IC50 (OCI-AML-3; 72 h): 0.112 µM
COc1ccc(C(=O)O[C@@H]2CN3Cc4c(cc5c(c4OC)OCO5)[C@@]24C=C[C@H](OC)C[C@@H]34)cc1OC — IC50 (PANC-1; WST-1): 2.3 µM
CC[C@@H](C)[C@H](N)C(=O)N1Cc2ccccc2C1 — IC50 (OCI-AML2; ATP luminescence): 0.3 µM
COCCCOc1ccnc(COc2ccc(NC(=O)Nc3ccc(OC)cc3)cc2)c1C — IC50 (L02; MTT; 72 h): > 100 µM
COc1cc2nccc(Oc3ccc(NC(=O)C4(C(=O)Nc5ccc(F)cc5)CC4)cc3)c2cc1OC — IC50 (OCI-AML-3; trypan blue; 72 h): > 9 µM
CCN1CCN(c2ccc(Nc3cc(N(C)C(=O)Nc4c(Cl)c(OC)cc(OC)c4Cl)ncn3)cc2)CC1 — IC50 (Li-7; ATP luminescence; 96 h): > 1 µM
CC[C@]1(O)C[C@H]2CN(CCc3c([nH]c4ccccc34)[C@@](C(=O)OC)(c3cc4c(cc3OC)N(C=O)[C@H]3[C@@](O)(C(=O)OC)[C@H](OC(C)=O)[C@]5(CC)C=CCN6CC[C@]43[C@@H]65)C2)C1 — IC50 (NALM-6; MTT; 48 h): 0.00087 µM
Nc1nc(Nc2ccc3c(c2)CC[C@@H](N2CCCC2)CC3)nn1-c1cc2c(nn1)-c1ccccc1CCC2 — IC50 (OCI-AML-3; trypan blue; 72 h): 2.9 µM
CC(=O)c1cccc(/N=N/c2cc(/C=C/C(=O)O)ccc2O)c1 — IC50 (PANC-1; MTT): > 50 µM
Cc1cc(Oc2ccc(NC(=O)c3sc(-c4cccnc4)nc3C)cc2)n2ncnc2n1 — IC50 (L02; MTT): > 50 µM
CCN1C(=O)N(c2c(F)c(OC)cc(OC)c2F)Cc2cnc3[nH]c(CN4CCOCC4)cc3c21 — IC50 (Li-7; ATP luminescence; 96 h): 0.054 µM
Cc1cc(Oc2ccc(NC(=O)c3cnn(-c4ccc(Cl)cc4)c3C(F)(F)F)cc2F)c2nncn2n1 — IC50 (L02; MTT): > 50 µM
COc1cccc2c1C(=O)c1c(O)c3c(c(O)c1C2=O)C[C@@](O)(C(=O)CO)C[C@@H]3O[C@H]1C[C@H](N)[C@H](O)[C@H](C)O1 — IC50 (CCD-986Sk; MTT; 48 h): > 10 µg/mL
COCCCOc1ccnc(COc2ccc(NC(=O)Nc3ccc(Cl)c(C(F)(F)F)c3)cc2)c1C — IC50 (L02; MTT; 72 h): > 100 µM
Cc1ccc(S(=O)(=O)OCC(=O)Nc2ccc(C(=O)O)c(O)c2)cc1 — IC50 (OCI-AML2): 112 µM
COCCCOc1ccnc(COc2ccc(NC(=O)Nc3ccc(F)cc3)cc2)c1C — IC50 (L02; MTT; 72 h): > 100 µM
O=C(O)/C=C/c1ccc(O)cc1 — IC50 (PANC-1; MTT): > 50 µM
CO[C@H]1/C=C\C=C(/C)C(=O)NC2=CC(=O)C(NCCN(C)C)=C(C[C@@H](C)C[C@H](OC)[C@H](O)[C@@H](C)/C=C(\C)[C@@H]1OC(N)=O)C2=O — IC50 (ARPE-19; MTT): 0.15 µM
O=C(N/N=C/c1c(O)ccc2ccccc12)c1cc(-c2ccc3ccccc3c2)n[nH]1 — IC50 (WM-115; MTS; 48 h): 5.6 µM
COc1ccnc(COc2ccc(NC(=O)Nc3cc(F)cc(F)c3)cc2)c1OC — IC50 (L02; MTT; 72 h): > 100 µM
Cc1cc(Oc2ccc(NC(=O)c3sc(-c4ccccn4)nc3C)cc2F)n2ncnc2n1 — IC50 (L02; MTT): > 50 µM
COc1c(C)cnc(COc2ccc(NC(=O)Nc3ccc(F)cc3)cc2)c1C — IC50 (L02; MTT; 72 h): > 100 µM
c1ccc(-c2ccccn2)nc1 — IC50 (L02; MTT; 48 h): > 50 µM
Cc1c(OCC(F)(F)F)ccnc1COc1ccc(NC(=O)Nc2ccc(F)cc2)cc1 — IC50 (L02; MTT; 72 h): > 100 µM
CO[C@H]1/C=C\C=C(/C)C(=O)NC2=C(c3ccccc3)C(=O)C(NCCN(C)C)=C(C[C@@H](C)C[C@H](OC)[C@H](O)[C@@H](C)/C=C(\C)[C@@H]1OC(N)=O)C2=O — IC50 (ARPE-19; MTT): 8.2 µM
Cc1cc(Oc2ccc(NC(=O)c3cc(-c4cccs4)no3)cc2F)n2ncnc2n1 — IC50 (L02; MTT): > 50 µM
COCCCOc1ccnc(COc2ccc(NC(=O)Nc3cc(F)cc(F)c3)cc2)c1C — IC50 (L02; MTT; 72 h): > 100 µM
Cc1ccc2c(Cl)cc(Cl)c(O)c2n1 — IC50 (L02; MTT; 48 h): > 100 µM
COc1c(C)cnc(COc2ccc(NC(=O)Nc3ccc(Cl)cc3)cc2)c1C — IC50 (L02; MTT; 72 h): > 100 µM
Cc1cc(Oc2ccc(NC(=O)c3sc(-c4ccccc4)nc3C)cc2)c2nncn2n1 — IC50 (L02; MTT): > 50 µM
c1cnc2c(c1)ccc1cccnc12 — IC50 (L02; MTT; 48 h): > 50 µM
